Screening data as filed in PubChem.
E-sel inducer: induces E-selectin expression in human endothelial cells; 0.37% of 260,000 active; activation, % at 7.58 µM; P16581; HUVEC E-selectin immunofluorescence imaging; normalized: neutral wells 0, TNF-alpha wells 100;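 active = mean E-selectin-positive cell signal at least 10% of the positive control, reached in at least 60% of replicates, without over 20% cell loss; inconclusive = no rule given, readout overlaps actives, possibly toxicity-flagged; inactive = the rest, including those meeting only one limit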
Target sequence (P16581 whole entry, looked up): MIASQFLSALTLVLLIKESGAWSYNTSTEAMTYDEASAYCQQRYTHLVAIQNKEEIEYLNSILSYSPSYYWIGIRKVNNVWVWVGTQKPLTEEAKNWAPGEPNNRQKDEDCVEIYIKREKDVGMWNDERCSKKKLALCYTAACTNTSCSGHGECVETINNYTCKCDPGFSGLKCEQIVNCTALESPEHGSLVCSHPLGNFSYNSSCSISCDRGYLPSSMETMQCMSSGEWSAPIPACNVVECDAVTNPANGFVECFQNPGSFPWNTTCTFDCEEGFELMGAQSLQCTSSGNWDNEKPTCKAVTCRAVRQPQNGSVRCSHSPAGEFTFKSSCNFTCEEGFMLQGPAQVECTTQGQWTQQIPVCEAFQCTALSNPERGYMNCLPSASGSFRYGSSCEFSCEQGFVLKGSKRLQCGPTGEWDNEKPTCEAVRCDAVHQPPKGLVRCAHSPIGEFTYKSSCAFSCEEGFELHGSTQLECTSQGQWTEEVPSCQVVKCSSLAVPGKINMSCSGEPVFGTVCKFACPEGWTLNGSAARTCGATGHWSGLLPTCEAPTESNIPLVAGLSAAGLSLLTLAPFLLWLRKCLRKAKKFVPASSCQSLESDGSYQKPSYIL
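Read-out basis: % PE-positive cells; Test system: HUVEC primary endothelial cells; Technique: immunofluorescence imaging; Dosing: single-point compound dose.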
DENV2 CPE: inhibitors of DENV2 cytopathic effect; DENV2-infected cells, cytopathic effect rescue, plate reader; CPE inhibition, % at 9.99 µM; 1.7% of 350,000 active; AID 651640; in the data active = CPE inhibition above about 20%, passing the limit was not always enough; inconclusive = no clear call, values can overlap the other calls; tested in BHK-21 cells
miR122 inh: inhibitors of miR-122 in Huh7 cells; AID 602342; 0.3% of 340,000 active; Huh7 miR-122 Renilla luciferase sensor, 48 h; neutral wells = 0, positive control = 100; activation (reporter increase), % at 12.5 µM;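 active = mean replicate activation score at least 90 and every replicate individually at or above 90; inconclusive = only one of the two criteria met; inactive = neither criterion met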;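 also: higher luciferase means less miR-122 activity so hits act as miR-122 inhibitors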
Ecoli rRNA inh: inhibits bacterial ribosomal RNA function over humanized ribosomes. E. coli WT GFP vs humanized-ribosome RFP mutants, fluorescence, 24 h; stronger effect = lower value; DMSO median 0, no signal -100. GFP signal change (wild-type ribosome), % (concentration not given with the values). 1.6% of 350,000 active. AID 720706;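 active = significant combined selectivity score with lowered wild-type GFP, culture density cut under 30%, mutant RFP and density less affected; inactive = any of these conditions unmet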
Cneo AK release: causes C. neoformans cell lysis. 0.2% of 360,000 active. adenylate kinase release luminescence, 4 h; normalised: neutral wells 0, clomiphene wells 100. lysis activity, % at 15 µM;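 active = mean lysis activity across replicates of at least 80%, whatever share of replicates individually reach that level; inactive = mean lysis activity below 80%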
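Test system: log-phase Cryptococcus neoformans yeast cells. Input: 5 × 10^6 yeast cells/mL. Medium: fresh YPD growth medium. Doses: single dose. Incubation: static 4 h at 37 °C with compound, 1 h detection. Measured by: luminescent adenylate kinase detection reagent. Read-out: signal increase indicating cell lysis. Benchmarks: Clomiphene.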
Of the large screens only hits and unclear results are named; the others gave an inactive call; [ ] = another dose, or the depositor's remark. This is a sample that favours compounds with a hit; in the whole collection about 3.1% have one here.

CCC(=O)N[C@H]1CC[C@H](CC(=O)NCC2CC2)O[C@H]1CO	none (no result: miR122 inh, Cneo AK release)
O=C(C[C@@H]1CC[C@H](NC(=O)Nc2ccccc2F)[C@H](CO)O1)NCc1ccc(Cl)cc1	none (no result: miR122 inh)
O=C(C1CCCCC1)N1CC2(C1)[C@@H](c1ccccc1)[C@H](CO)N2C(=O)c1cccnc1	none (no result: miR122 inh, Cneo AK release)
CC(C)NC(=O)Nc1cccc2c1O[C@@H](CN(C)S(C)(=O)=O)[C@@H](C)CN(C)C2=O	none (no result: E-sel inducer, DENV2 CPE, miR122 inh, Cneo AK release)
NC(=O)c1cc(C(=O)Cc2ccccc2)c[nH]1	none (no result: E-sel inducer, miR122 inh)
O=C(Nc1ccccc1)c1ccccc1CSc1ccccc1	DENV2 CPE 44 (no result: miR122 inh)
COc1cccc(S(=O)(=O)N2C[C@@H](O)COC[C@H]3O[C@H](CC(=O)N4CCN(C)CC4)CC[C@@H]32)c1	DENV2 CPE 20, Cneo AK release 85
O=C(C[C@@H]1CC[C@@H](NC(=O)CN2CCOCC2)[C@H](CO)O1)NCCc1ccccc1	none (no result: miR122 inh)
C[C@H]1CCCCO[C@H](CN(C)Cc2ccc(C(F)(F)F)cc2)[C@@H](C)CN([C@@H](C)CO)C(=O)c2cc(NC(=O)Nc3cccc4ccccc34)ccc2O1	none
CCCNC(=O)N1C[C@@H]2[C@H](c3ccccc31)[C@H](CO)N2Cc1ccc(OC)cc1	Cneo AK release 100.6
COc1ccccc1C(CNc1ncnc2sc(C)c(C)c12)N(C)C (centres undefined)	DENV2 CPE 46
C[C@H](CO)N1C[C@H](C)[C@@H](CN(C)Cc2ccccc2)OCCCC[C@H](C)Oc2ccc(NC(=O)C3CCCCC3)cc2C1=O	none
CN1CCN(C(=O)C[C@H]2CC[C@H]3[C@@H](COC[C@H](O)CN3C(=O)C3CCCC3)O2)CC1	none
Cc1cccc(Nc2nnc(-c3ccc(N4CCOCC4)c([N+](=O)[O-])c3)c3ccccc23)c1	Ecoli rRNA inh -32 (no result: E-sel inducer)
O=C(Nc1ccc(F)c(Cl)c1)Nn1cnnc1	DENV2 CPE 76
Nc1nc(Nc2ccccc2)nc(NCc2ccccc2)c1[N+](=O)[O-]	Ecoli rRNA inh -15 (no result: miR122 inh, Cneo AK release)
CC=Cc1ccc2n(c1=O)C[C@H]1[C@H](CO)[C@@H](C(=O)NCCC)[C@@H]2N1C(=O)c1ccccc1 (mixture of isomers)	none
Cn1cc(CN(CCCN2CCOCC2)C(=S)Nc2cccc(Cl)c2)c2ccccc21	DENV2 CPE 40.1 (no result: E-sel inducer)
C[C@@H]1CN([C@H](C)CO)C(=O)c2cccc(NC(=O)Nc3ccccc3)c2O[C@H]1CN(C)Cc1ccc(C(F)(F)F)cc1	miR122 inh 107[16.7 µM]
O=C(C[C@H]1CC[C@H]2[C@@H](COC[C@@H](O)CN2C(=O)c2ccc(F)cc2)O1)N1CCCCC1	none
C[C@@H]1CCCCO[C@@H](CN(C)C(=O)NC2CCCCC2)[C@H](C)CN([C@@H](C)CO)C(=O)c2cc(NC(=O)Nc3ccc(C(F)(F)F)cc3)ccc2O1	none
O=S(=O)(c1cccs1)N1CCCCN2[C@H](CO)[C@H](c3ccc(-c4ccccc4)cc3)[C@@H]2C1	DENV2 CPE 23
O=C(Nc1cc(F)ccc1F)N1C[C@H]2[C@@H](c3ccccc31)[C@@H](CO)N2Cc1cccnc1	none
COC(=O)C(Cc1csc2ccc(Cl)cc12)NC(=O)c1ccc(Cl)cc1 (centres undefined)	DENV2 CPE 96, Ecoli rRNA inh -16 (no result: miR122 inh, Cneo AK release)
COc1ccc(-c2cc(C(=O)OCc3ccccn3)c3ccccc3n2)cc1	Ecoli rRNA inh -34 (no result: E-sel inducer)
Cc1c(CCOC(=O)C23CC4CC(CC(C)(C4)C2)C3)sc[n+]1Cc1ccccc1	none (no result: E-sel inducer, DENV2 CPE, Ecoli rRNA inh)
CO[C@H]1CN(C)C(=O)c2ccc(NC(=O)C3CC3)cc2OC[C@H](C)N(CCC(F)(F)F)C[C@@H]1C	none (no result: miR122 inh, Cneo AK release)
CN(C)C(=O)c1cccc(-c2ccc([C@H]3[C@H]4CN(C(=O)CC5CC5)CC(=O)N4[C@H]3CO)cc2)c1	DENV2 CPE 21 (no result: miR122 inh, Cneo AK release)
CO[C@@H]1CN(C)C(=O)c2cc(NS(=O)(=O)CC(F)(F)F)ccc2OC[C@@H](C)N(CC2CCCCC2)C[C@@H]1C	none (no result: miR122 inh)
Cc1cccc(S(=O)(=O)N2C[C@H](O)COC[C@H]3O[C@H](CC(=O)N4CCN(C)CC4)CC[C@@H]32)c1	none
CNC(=S)Nc1ccc(N2CCCC2)c(S(=O)(=O)Nc2ccc(OC)cc2)c1	miR122 inh 109 (no result: Ecoli rRNA inh)
CC(CN1CCN(Cc2ccccc2)CC1)c1ccccc1 (centres undefined)	none
O=C(O)CC1C(=O)NCCN1Cc1cccs1 (centres undefined)	E-sel inducer 84.8 (no result: miR122 inh, Cneo AK release)
N#Cc1c(-c2ccccc2Cl)c2c([nH]c1=O)-c1ccccc1OC2	Ecoli rRNA inh -23.9
CC(=O)N1c2c(cc(Br)cc2S(=O)(=O)NCc2ccccc2)CC1C (centres undefined)	miR122 inh 125 (no result: Cneo AK release)
COc1ccc(CCNC(=O)c2c(C)nn(CC(C)C)c2Cl)cc1OC	DENV2 CPE 95 (no result: miR122 inh)
C/C=C/c1ccc([C@@H]2[C@H](CO)N(C(=O)CC)C23CN(C(=O)c2ccccc2)C3)cc1	none (no result: miR122 inh, Cneo AK release)
CCCCN(C(=O)c1ccccc1OCc1ccc(F)cc1)c1c(N)n(CC(C)C)c(=O)[nH]c1=O	DENV2 CPE 66 (no result: E-sel inducer, miR122 inh)
O=C(CCC(=O)N1CCN(c2ccccc2F)CC1)N1CCN(c2ccc(F)cc2)CC1	none (no result: E-sel inducer)
CCC(=O)N[C@H]1C=C[C@H](CC(=O)NCc2ccc(OC)cc2)O[C@H]1CO	none
CCCN1[C@H](C(=O)OC)[C@@H](CO)[C@@H]2Cn3c(ccc(-c4cccc(C(=O)N(C)C)c4)c3=O)[C@@H]21	none (no result: miR122 inh, Cneo AK release)
COCC(=O)N(C)C[C@H]1Oc2cc(C#CC3CCCC3)ccc2S(=O)(=O)N([C@H](C)CO)C[C@H]1C	none (no result: DENV2 CPE, Cneo AK release)
CCCCc1cc(=O)oc2cc(C)cc(OCC(=O)N3CCC(C(N)=O)CC3)c12	DENV2 CPE 61 (no result: E-sel inducer, Ecoli rRNA inh)
Cc1c(C(=O)Nc2ccccc2F)sc2ncn(CC(=O)N3CCOCC3)c(=O)c12	DENV2 CPE 52 (no result: E-sel inducer)
O=C(N/N=C/c1ccccc1)C(=O)N/N=C/c1ccccc1	none (no result: E-sel inducer, miR122 inh)
O=C(C[C@@H]1CC[C@H](NC(=O)c2ccccc2)[C@@H](CO)O1)NCc1ccncn1	none (no result: miR122 inh)
O=C(Cc1cccnc1)N1CC2(C1)[C@@H](c1ccccc1)[C@@H](CO)N2C(=O)C1CC1	none (no result: miR122 inh, Cneo AK release)
CCCN1CCc2c(sc(NC(=O)c3ccc(S(=O)(=O)N4CCN(C(=O)OCC)CC4)cc3)c2C(N)=O)C1	DENV2 CPE inconclusive (no result: miR122 inh, Ecoli rRNA inh)
Cc1c(Cl)c(C(=O)N2CCCC2)nn1C	DENV2 CPE 121.2 (no result: E-sel inducer, miR122 inh, Cneo AK release)
